This is an account of results in ChEMBL document CHEMBL3763127, “Design, synthesis and biological evaluation of novel asperphenamate derivatives” (Eur J Med Chem, 2016).

Activity calls are given as the source filed them. No cut-off for these calls is given here.

In experiment [1] the test system is HeLa. Briefly: Induction of apoptosis in human HeLa cells assessed as accumulation at subG1 phase at 20 uM after 48 hrs by PI staining-based flow cytometric analysis (reference value: 2.89%). Type of experiment: functional.
In experiment [2] the test system is MCF7. Briefly: Induction of autophagy in human MCF7 cells at 10 uM after 72 hrs by MDC staining-based flow cytometric analysis (reference value: 2.54%). Type of experiment: functional.
In experiment [3] the test system is MCF7. Put plainly: Induction of cell cycle arrest in human MCF7 cells assessed as accumulation at G2/M phase at 10 uM after 24 hrs by PI staining-based flow cytometric analysis (reference value: 19.85%). Type of experiment: functional.
Experiment [4] concerns MCF7. Put plainly: Induction of cell cycle arrest in human MCF7 cells assessed as accumulation at S phase at 10 uM after 24 hrs by PI staining-based flow cytometric analysis (reference value: 27.09%). Type of experiment: functional. In general terms: Flow cytometry measures light scatter and fluorescence of single cells or particles in a stream.
The subject of experiment [5] is MCF7. Briefly: Induction of apoptosis in human MCF7 cells assessed as accumulation at subG1 phase at 10 uM after 72 hrs by PI staining-based flow cytometric analysis (reference value: 2.98%). It counts as functional.
Experiment [6] has as its system MCF7. Briefly: Induction of apoptosis in human MCF7 cells assessed as accumulation at subG1 phase at 10 uM after 24 hrs by PI staining-based flow cytometric analysis (reference value: 2.98%). Type of experiment: functional.
A short description of experiment [7]: Cytotoxicity against human Bel7402 cells after 3 days by MTT assay. It counts as functional, cell-based. As to conditions: Bel-7402, 72 h. The gist of the method:
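MCF-7, HeLa and BEL-7402 cells were grown in RPMI 1640 with 10% heat-inactivated FBS, 1 mM glutamine and penicillin/streptomycin at 37 °C under 5% CO2. They were exposed to compound for 3 days, then read by MTT at 570 nm. Viability was taken as treated/control absorbance, and IC50 was derived from it. Values are mean SD of three independent experiments.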
(Tetrazolium assays rely on reduction of a dye to a coloured formazan, in cell work by metabolically active cells.)

Experiment [8] relates to HeLa. Briefly: Induction of autophagy in human HeLa cells assessed as increase in LC3-2 level at 20 and 40 uM after 48 hrs by Western blot analysis. It counts as functional, cell-based. Summed up:
(§1)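 Cells were treated with or without compound for 48 h: MCF-7 at 5 and 10 µM, HeLa and BEL-7402 at 20 and 40 µM. Total protein (10 µg) in SDS sample buffer (pH 6.8) was run on 8–15% SDS-PAGE and transferred to PVDF. LC3-I/LC3-II were probed with HRP secondary antibody and ECL detection. The assay was repeated at least three times.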
(Immunoblotting shows a protein as a band on a membrane.)

Experiment [9] deals with Bel-7402. Put plainly: Induction of autophagy in human Bel7402 cells assessed as increase in LC3-2 level at 20 and 40 uM after 48 hrs by Western blot analysis. It counts as functional, cell-based. Summed up: as §1
Experiment [10] concerns MCF7. Put plainly: Potency index, ratio of IC50 for cisplatin to IC50 for test compound for cytotoxicity against human MCF7 cells. It counts as functional.
Experiment [11] relates to Bel-7402. Put plainly: Induction of cell cycle arrest in human Bel7402 cells assessed as accumulation at G2/M phase at 20 uM after 72 hrs by PI staining-based flow cytometric analysis (reference value: 22.26%). Type of experiment: functional.
In experiment [12] the test system is HeLa. Briefly: Induction of autophagy in human HeLa cells assessed as autophagosome accumulation at 20 uM after 72 hrs by MDC staining-based flow cytometric analysis (reference value: 1.92%). Type of experiment: functional.
Experiment [13] deals with Bel-7402. Put plainly: Induction of cell cycle arrest in human Bel7402 cells assessed as accumulation at G0/G1 phase at 20 uM after 72 hrs by PI staining-based flow cytometric analysis (reference value: 49.44%). Type of experiment: functional.
The test system of experiment [14] is HeLa. Briefly: Induction of cell cycle arrest in human HeLa cells assessed as accumulation at G2/M phase at 20 uM after 72 hrs by PI staining-based flow cytometric analysis (reference value: 25.44%). Type of experiment: functional.
Experiment [15] relates to HeLa. Briefly: Induction of cell cycle arrest in human HeLa cells assessed as accumulation at S phase at 20 uM after 72 hrs by PI staining-based flow cytometric analysis (reference value: 24.17%). It counts as functional.
Experiment [16] concerns Bel-7402. Briefly: Induction of cell cycle arrest in human Bel7402 cells assessed as accumulation at G0/G1 phase at 20 uM after 48 hrs by PI staining-based flow cytometric analysis (reference value: 49.44%). Type of experiment: functional.

As for `Cc1ccc(S(=O)(=O)N[C@H](Cc2ccccc2)C(=O)OC[C@H](Cc2ccccc2)NC(=O)c2ccccc2)cc1`, the Activity is given as 2.12% in experiment [1]; 56.08% in experiment [2]; 19.09% in experiment [3]; 24.98% in experiment [4]; 3.76% in [5]; 3.38% in experiment [6]. In addition, the Activity in experiment [11] was determined as 22.61%; in [12], 26.11%; in experiment [13], 45.89%; in experiment [14], 21.52%; in experiment [15], 25.91%; in experiment [16] it was 47.63%. In addition, the IC50 (in general, the concentration that gives 50% inhibition) in experiment [7] was determined as 12.5 µM. Besides, the outcome in [8] and in experiment [9] was Active. Moreover, the “Ratio IC50” value in [10] turned out to be 3.
